Laboratory results taken from ChEMBL document CHEMBL1138799, “4-benzyl- and 4-benzoyl-3-dimethylaminopyridin-2(1H)-ones, a new family of potent anti-HIV agents: optimization and in vitro evaluation against clinically important HIV mutant strains” (J Med Chem, 2004).

Assays:
[1] = system: Human immunodeficiency virus 1; test: Selectivity index of cytotoxic activity (CC50) to inhibitory activity (IC50) relative to LAI cell line; assay type: functional
Method in brief: (§1)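 MT4 human T-lymphoblastoid cells were grown in RPMI 1640 with 10% fetal calf serum and antibiotics at 37 °C and 5% CO2. A compound concentration series was combined with HIV-1 LAI at 200 CCID50/well and 30 000 cells/well. Mock-infected cultures with the same concentrations were run in parallel to measure cytotoxicity. After 5 days, cell viability was read by MTT colorimetry. EC50 is the concentration giving 50% infection versus the drug-free control.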

[2] = system: Human immunodeficiency virus 1; test: Inhibitory activity against wild type HIV-1 LAI cell line; assay type: functional, organism-based; settings: Human immunodeficiency virus 1, LAI; method in brief: as §1
[3] = system: Human immunodeficiency virus 1; test: Inhibitory activity against HIV-1 mutant strain 188L; assay type: functional, organism-based
Method in brief: (§2)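 Mutant HIV-1 made by recombining mutant PR-RT sequence into a PR-RT-deleted HXB2 proviral clone. Serial compound concentrations plated, then virus (200 CCID50/well) and MT4 cells (30 000 cells/well; RPMI 1640, 10% FCS) added; 5 days at 37 °C, 5% CO2; viability read by MTT. EC50 = concentration giving 50% infection versus drug-free control; mock-infected cultures run in parallel for toxicity.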

[4] = system: Human immunodeficiency virus 1; test: Inhibitory activity against HIV-1 mutant strain 181C; assay type: functional, organism-based; method in brief: as §2
[5] = system: Human immunodeficiency virus 1; test: Inhibitory activity against HIV-1 mutant strain 103N; assay type: functional, organism-based; method in brief: as §2

Row | Structure (SMILES) | Selectivity index [1] | IC50 [2] [nM] | IC50 [3] [µM] | IC50 [4] [µM] | IC50 [5] [nM]
1 | CCc1c(C)nc(O)c(N(C)C)c1C(=O)c1cccc(C)c1 | 39800 | 2 | 1.99 |  | 
2 | CCc1c(C)nc(O)c(N(C)C)c1C(=O)c1cccc(/C=C\c2ccccc2)c1 | 79 | 1250 |  |  | 
3 | CCc1c(C)nc(O)c(N(C)C)c1C(=O)c1cccc(C(C)O)c1 (stereo not drawn) | 2000 | 50 |  |  | 
4 | CCc1c(C)nc(O)c(N(C)C)c1C(=O)c1cccc(CO)c1 | 2940 | 50 | 18.6 | 3.87 | 360
5 | CCc1c(C)nc(O)c(N(C)C)c1Cc1cn(C)c2ccccc12 | 2510 | 30 | 0.25 | 0.31 | 390
6 | CCc1c(C)nc(O)c(N(C)C)c1C(=O)c1cccc(/C=C/c2ccccc2)c1 | 398 | 250 |  |  | 
7 | CCc1c(C)nc(O)c(N(C)C)c1C(=O)c1cccc(C#Cc2ccccc2)c1 | 631 | 150 |  |  | 
8 | CCc1c(C)nc(O)c(N(C)C)c1C(=O)c1cccc(/C=C\c2ccccn2)c1 | 63 | 1580 |  |  | 
9 | CCc1c(C)nc(O)c(N(C)C)c1C(=O)c1cccc(-c2ccco2)c1 | 158 | 60 |  |  | 
10 | CCc1c(C)nc(O)c(N(C)C)c1C(=O)c1cccc(C(C)C#N)c1 (stereo not drawn) | 31600 | 3 | 0.25 | 0.12 | 8
11 | CCc1c(C)nc(O)c(N(C)C)c1C(=O)c1cccc(CNC(C)=O)c1 | 251 | 390 |  |  | 
12 | CCc1c(C)nc(O)c(N(C)C)c1C(=O)c1cccc(COc2ccccc2)c1 | 2510 | 30 |  |  | 
13 | CCc1c(C)nc(O)c(N(C)C)c1Cc1c(C)cc(C)cc1C | 1 | 10000 |  | 10 | 10000
14 | CCc1c(C)nc(O)c(N(C)C)c1Cc1ccc(C)cc1C | 10 | 10000 |  | 100 | 100000
15 | CCc1c(C)nc(O)c(N(C)C)c1Cc1ccnc2ccccc12 | 20 | 5010 |  | 63 | 79400
16 | CCc1c(C)nc(O)c(N(C)C)c1C(=O)c1cccs1 | 6310 | 10 | 100 | 3.98 | 310
17 | CC/C=C/c1cccc(C(=O)c2c(CC)c(C)nc(O)c2N(C)C)c1 | 1260 | 50 |  |  | 
18 | CCc1c(C)nc(O)c(N(C)C)c1Cc1cccnc1 | 6310 | 10 | 3.98 | 1 | 390
19 | CCc1c(C)nc(O)c(N(C)C)c1C(=O)c1cccc(/C=C/c2cccn2C)c1 | 158 | 310 |  |  | 
20 | CCOc1cccc(Cc2c(CC)c(C)nc(O)c2N(C)C)c1 | 794 | 10 |  |  | 
21 | CCc1c(C)nc(O)c(N(C)C)c1Cc1ccc(C(F)(F)F)cc1 | 6 | 1580 |  | 10 | 10000
22 | CCc1c(C)nc(O)c(N(C)C)c1C(=O)c1cccc(/C=C\c2nccs2)c1 | 501 | 150 |  |  | 
23 | CCc1c(C)nc(O)c(N(C)C)c1Cc1ccc(Cl)cc1 | 50 | 190 |  | 6.31 | 

Row | Structure (SMILES) | Selectivity index [1] | IC50 [2] [nM] | IC50 [3] [µM] | IC50 [4] [µM] | IC50 [5] [nM]
24 | CCc1c(C)nc(O)c(N(C)C)c1C(=O)c1cccc(C=C(C#N)C#N)c1 | 3980 | 10 |  |  | 
25 | CCc1c(C)nc(O)c(N(C)C)c1Cc1ccc(N(C)C)cc1 | 8 | 1250 |  | 10 | 10000
26 | CCc1c(C)nc(O)c(N(C)C)c1Cc1cc(C)ccc1C | 631 | 150 |  |  | 1990
27 | CCc1c(C)nc(O)c(N(C)C)c1C(=O)c1cccc(/C=C/c2ccncc2)c1 | 10000 | 10 |  |  | 
28 | CCc1c(C)nc(O)c(N(C)C)c1C(=O)c1cccc(/C=C(\C#N)c2cccnc2)c1 | 200 | 60 |  |  | 
29 | CCc1c(C)nc(O)c(N(C)C)c1C(=O)c1cccc(/C=C/c2ccoc2)c1 | 631 | 70 |  |  | 
30 | CCc1c(C)nc(O)c(N(C)C)c1Cc1ccc(C)cc1 | 316 | 310 |  | 10 | 12600
31 | CCc1c(C)nc(O)c(N(C)C)c1Cc1ccc(OC)c(C)c1 | 251 | 390 |  |  | 
32 | CCc1c(C)nc(O)c(N(C)C)c1C(=O)c1cccc(/C=C/c2cccs2)c1 | 1260 | 70 |  |  | 
33 | CCc1c(C)nc(O)c(N(C)C)c1C(=O)c1cccc(/C=C\c2cnccn2)c1 | 501 | 190 |  |  | 
34 | CCc1c(C)nc(O)c(N(C)C)c1Cc1ccc(-c2ccccc2)cc1 | 3 | 3980 |  | 10 | 10000
35 | CCc1c(C)nc(O)c(N(C)C)c1C(=O)c1cccc(/C=C/c2ccsc2)c1 | 1000 | 100 |  |  | 
36 | CCc1c(C)nc(O)c(N(C)C)c1C(=O)c1cc(F)cc(C(F)(F)F)c1 | 31600 | 3 |  |  | 
37 | CCc1c(C)nc(O)c(N(C)C)c1Cc1cccc(C)c1C | 200 | 100 |  | 2.51 | 2510
38 | CCc1c(C)nc(O)c(N(C)C)c1C(=O)c1cccc(N(C)C)c1 | 251 | 390 |  |  | 
39 | CCc1c(C)nc(O)c(N(C)C)c1C(=O)c1cccc(/C=C\c2ccco2)c1 | 794 | 60 |  |  | 
40 | CCc1c(C)nc(O)c(N(C)C)c1Cc1ccc(Br)cc1 | 63 | 1580 |  |  | 
41 | CCc1c(C)nc(O)c(N(C)C)c1C(=O)c1cccc(/C=C(\C#N)c2cccs2)c1 | 126 | 190 |  |  | 
42 | CCc1c(C)nc(O)c(N(C)C)c1C(=O)c1cccc(/C=C/c2ccco2)c1 | 5010 | 20 |  |  | 
43 | CCc1c(C)nc(O)c(N(C)C)c1C(=O)c1cccc(/C=C(\C#N)c2ccccc2)c1 | 16 | 1000 |  |  | 
44 | CCc1c(C)nc(O)c(N(C)C)c1C(=O)c1cccc(NC(C)=O)c1 | 794 | 120 |  |  | 
45 | CCc1c(C)nc(O)c(N(C)C)c1C(=O)c1cccc(NS(C)(=O)=O)c1 | 100 | 1000 |  |  | 
46 | CCc1c(C)nc(O)c(N(C)C)c1C(=O)c1cccc(C=O)c1 | 2510 | 8 | 10 | 1.25 | 120

Row | Structure (SMILES) | Selectivity index [1] | IC50 [2] [nM] | IC50 [3] [µM] | IC50 [4] [µM] | IC50 [5] [nM]
47 | CCc1c(C)nc(O)c(N(C)C)c1C(=O)c1cccc(N2CCCC2=O)c1 | 2510 | 40 |  |  | 
48 | CCc1c(C)nc(O)c(N(C)C)c1C(=O)c1cccc(/C=C/c2ccccn2)c1 | 1260 | 70 |  |  | 
49 | CCOC(=O)/C(C#N)=C\c1cccc(C(=O)c2c(CC)c(C)nc(O)c2N(C)C)c1 | 631 | 150 |  |  | 
50 | CCc1c(C)nc(O)c(N(C)C)c1C(=O)c1cccc(-c2cccnc2)c1 | 126 | 6 | 10 | 10 | 50
51 | CCc1c(C)nc(O)c(N(C)C)c1Cc1nccs1 | 1580 | 60 |  | 0.5 | 1990
52 | CCc1c(C)nc(O)c(N(C)C)c1C(=O)c1cccc(C(C)=O)c1 | 3160 | 10 | 10 | 1 | 120
53 | CCc1c(C)nc(O)c(N(C)C)c1C(=O)c1cccc(/C=C\Cc2ccccc2)c1 | 32 | 1580 |  |  | 
54 | CCc1c(C)nc(O)c(N(C)C)c1C(=O)c1cccc(N(CC)CC)c1 | 50 | 1990 |  |  | 
55 | CCc1c(C)nc(O)c(N(C)C)c1C(=O)c1c(F)cccc1F | 2000 | 50 |  |  | 
56 | CCc1c(C)nc(O)c(N(C)C)c1Cc1ccc(C)c(C)c1 | 2510 | 40 |  | 0.4 | 1000
57 | CCc1c(C)nc(O)c(N(C)C)c1C(=O)c1ccc(C#N)cc1 | 32 | 3160 |  |  | 
58 | CCc1c(C)nc(O)c(N(C)C)c1C(=O)c1cccc(/C=C\c2ccncc2)c1 | 794 | 60 |  |  | 
59 | CCc1c(C)nc(O)c(N(C)C)c1C(=O)c1cccc(-c2nccs2)c1 | 40 | 250 |  |  | 
60 | CCc1c(C)nc(O)c(N(C)C)c1C(=O)c1cccc(/C=C(\C)C#N)c1 | 6310 | 1 | 0.63 |  | 
61 | CCc1c(C)nc(O)c(N(C)C)c1C(=O)c1cccc(/C=C\c2cccnc2)c1 | 631 | 70 |  |  | 
62 | CCc1c(C)nc(O)c(N(C)C)c1C(=O)c1cccc(CN)c1 | 251 | 390 |  |  | 
63 | CCc1c(C)nc(O)c(N(C)C)c1C(=O)c1cccc(-c2ccccc2)c1 | 251 | 390 |  |  | 
64 | CCNC(=O)Nc1cccc(C(=O)c2c(CC)c(C)nc(O)c2N(C)C)c1 | 50 | 1990 |  |  | 
65 | CCc1c(C)nc(O)c(N(C)C)c1C(=O)c1cccc(-n2cccc2)c1 | 631 | 70 |  |  | 
66 | CCc1c(C)nc(O)c(N(C)C)c1C(=O)c1cccc(CC#N)c1 | 31600 | 1 | 1 | 0.12 | 6
67 | CCc1c(C)nc(O)c(N(C)C)c1Cc1nccn1C | 1 | 100000 | 100 |  | 
68 | CCc1c(C)nc(O)c(N(C)C)c1C(=O)c1cccc(/C=C/c2nccs2)c1 | 3160 | 30 |  |  | 
